The subject of assay [1] is Rattus norvegicus. Description: In vivo stimulation of sGC in Sprague-Dawley rat model of hypoxia-induced pulmonary artery hypertension assessed as […] in PKG1 expression in lungs at 10 mg/kg, po administered daily for 2 weeks by Western blot analysis. The assay is classed as functional, organism-based. In a few lines: (§1)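 Hypoxic PAH model in male SD rats (160-200 g) kept at 10% O2 for 4 weeks. Oral dosing at 10 mg/kg daily for 14 days, suspended in 0.5% CMC-Na; control and hypoxia groups received vehicle only. Lungs homogenized in RIPA with protease and phosphatase inhibitors. 30 µg protein run on 10% SDS-PAGE, then PVDF blotting, with β-actin as loading reference. Three independent runs.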
(In general: In western blotting, separated proteins are transferred to a membrane and probed.)

Assay [2] in a line: Antiproliferative activity against HPASMC assessed as reduction in TGFbeta-induced cell proliferation measured after 48 hrs by CCK8 assay. The assay is classed as functional, tissue-based. To be noted: Homo sapiens, Pulmonary Artery Smooth Muscle Cells. In a few lines: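 HPASMCs grown in high-glucose D-MEM with 20% FBS and HLF1 in D-MEM/F-12 (1:1) with 10% FBS. Cells stimulated with TGF-β (10 ng/mL) at 37 °C, 5% CO2, then exposed to a concentration range for 48 h. CCK-8 added for 4 h and absorbance read at 490 nm. IC50 derived from the curves.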
On the technique in general: Formazan colour is commonly taken as a measure of viable cells.

Assay [3] relates to Rattus norvegicus. Kind of assay: Inhibition of vascular remodeling activity in Sprague-Dawley rat model of hypoxia-induced pulmonary artery hypertension assessed as reduction in TGFbeta expression in lungs at 10 mg/kg, po administered daily for 2 weeks by Western blot analysis. The assay is classed as functional, organism-based. In a few lines: as §1

The record followed here is ChEMBL document CHEMBL4699492, “Discovery of Novel Pyrazolo[3,4-b] Pyridine Derivatives with Dual Activities of Vascular Remodeling Inhibition and Vasodilation for the Treatment of Pulmonary Arterial Hypertension” (J Med Chem, 2020).

One may read the IC50 as the midpoint of a concentration-inhibition curve.

The structures appear in SMILES notation. Activity calls are given as the source filed them. No cut-off for these calls is given here.

As to `Cc1ccccc1COc1nc2c(cc1-c1nc(N)cc(N)n1)c(C)nn2-c1ccccc1`, the result in assay [1] was Active. Also, the IC50 in assay [2] is 17 µM. Besides, the inhibition result in assay [3] is “Active”.
